Experiments:
Adenosine receptor A2a [1] = target: T1, Adenosine receptor A2a (Homo sapiens, UniProt P29274); experiment: Displacement of [3H]ZM241385 from human recombinant adenosine A2A receptor expressed in CHO cell membranes by scintillation counting
Adenosine receptor A1 = target: T2, Adenosine receptor A1 (Homo sapiens, UniProt P30542); experiment: Displacement of [3H]DPCPX from human recombinant adenosine A1 receptor expressed in CHO cell membranes by scintillation counting
T2 sequence (P30542 whole entry): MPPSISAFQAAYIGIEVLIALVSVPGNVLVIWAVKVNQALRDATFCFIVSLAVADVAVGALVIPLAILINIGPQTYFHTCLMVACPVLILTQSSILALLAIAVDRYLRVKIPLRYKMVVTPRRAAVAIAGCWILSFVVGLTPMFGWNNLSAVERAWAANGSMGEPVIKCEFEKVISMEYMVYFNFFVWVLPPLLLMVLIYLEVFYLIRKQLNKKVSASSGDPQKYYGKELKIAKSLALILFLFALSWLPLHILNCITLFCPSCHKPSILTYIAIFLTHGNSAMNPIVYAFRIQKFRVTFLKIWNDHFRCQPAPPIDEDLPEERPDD
Outline: (§1)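 hA1 CHO membranes incubated with 1 nM [³H]DPCPX for 120 min at 25 °C in 50 mM Tris-HCl, pH 7.4. Ki from six to eight antagonist concentrations: IC50 converted by Cheng–Prusoff, curves fitted by weighted nonlinear least squares, four separate assays in duplicate (mean ± SEM). Single-concentration runs give percentage inhibition of specific binding.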

[2] = target: T3, Adenosine receptor A2b (Homo sapiens) (UniProt P29275); experiment: Antagonist activity at human recombinant adenosine A2B receptor expressed in CHO cells assessed as inhibition of NECA-induced cAMP levels at 1 uM; assay type: functional, cell-based
T3 sequence (whole entry): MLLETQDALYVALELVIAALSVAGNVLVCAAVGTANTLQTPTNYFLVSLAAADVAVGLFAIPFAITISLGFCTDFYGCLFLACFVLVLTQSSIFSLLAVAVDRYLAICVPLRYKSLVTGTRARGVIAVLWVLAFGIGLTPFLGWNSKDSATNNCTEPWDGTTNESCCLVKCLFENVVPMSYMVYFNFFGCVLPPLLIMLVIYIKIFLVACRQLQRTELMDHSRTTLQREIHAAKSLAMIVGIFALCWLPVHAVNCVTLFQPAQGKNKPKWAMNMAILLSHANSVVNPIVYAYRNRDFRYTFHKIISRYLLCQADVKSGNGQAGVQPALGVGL
Outline: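 hA2B-transfected CHO cells (1×10⁶/assay), preincubated 10 min at 37 °C in pH 7.4 saline-Hepes-glucose buffer with 2 IU/ml adenosine deaminase and Ro 20-1724 as phosphodiesterase inhibitor. Compound tested against 200 nM NECA-stimulated cAMP. Reaction stopped with cold 6% TCA and ether-extracted. cAMP measured by competition binding with [³H]cAMP and bovine adrenal binding protein (150 min, 4 °C), charcoal separation, scintillation counting; expressed as percentage inhibition.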

Adenosine receptor A3 = target: T4, Adenosine receptor A3 (Homo sapiens, UniProt P0DMS8); experiment: Displacement of [125I]I-AB-MECA from human recombinant adenosine A3 receptor expressed in CHO cells by scintillation counting; assay type: cell-based
T4 sequence (P0DMS8 whole entry): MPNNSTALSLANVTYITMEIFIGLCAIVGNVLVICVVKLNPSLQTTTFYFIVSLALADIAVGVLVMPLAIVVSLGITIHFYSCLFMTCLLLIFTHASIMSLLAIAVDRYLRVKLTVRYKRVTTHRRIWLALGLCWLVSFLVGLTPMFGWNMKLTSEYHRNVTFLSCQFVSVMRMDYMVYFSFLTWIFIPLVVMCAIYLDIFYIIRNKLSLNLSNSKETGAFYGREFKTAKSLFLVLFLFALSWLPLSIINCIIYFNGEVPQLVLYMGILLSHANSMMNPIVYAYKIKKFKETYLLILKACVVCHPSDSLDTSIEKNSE
Outline: (§2)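 For hA3, CHO membranes are incubated with [¹²⁵I]AB-MECA in 50 mM Tris-HCl, 10 mM MgCl2, 1 mM EDTA, pH 7.4, for 120 min at 4 °C. Ki from six to eight ligand concentrations via Cheng–Prusoff with weighted nonlinear least-squares fitting; four assays in duplicate (mean ± SEM). Single-concentration runs give percentage inhibition.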

[3] = target: T5, Adenosine receptor A3 (Homo sapiens) (UniProt P0DMS8); experiment: Displacement of [125I]I-AB-MECA from human recombinant adenosine A3 receptor expressed in CHO cells at 1 uM by scintillation counting; assay type: cell-based; outline: as §2
T5 sequence (whole entry): T4 sequence (P0DMS8 whole entry)

Adenosine receptor A2a [4] = target: T1, Adenosine receptor A2a; experiment: Displacement of [3H]ZM241385 from human recombinant adenosine A2A receptor expressed in CHO cell membranes at 1 uM by scintillation counting
Outline: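 Uses 1 nM [³H]ZM241385 with hA2A CHO membranes in 50 mM Tris-HCl, 10 mM MgCl2, pH 7.4, for 60 min at 4 °C. Ki from six to eight antagonist concentrations via Cheng–Prusoff with weighted nonlinear least-squares fitting; four assays in duplicate (mean ± SEM). Single-concentration runs give percentage inhibition.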

[5] = target: T6, Adenosine receptor A1 (Homo sapiens) (UniProt P30542); experiment: Displacement of [3H]DPCPX from human recombinant adenosine A1 receptor expressed in CHO cell membranes at 1 uM by scintillation counting; outline: as §1
T6 sequence (whole entry): T2 sequence (P30542 whole entry)

Adenosine receptor A2a [6] = target: T1, Adenosine receptor A2a; settings: CHO, 10 uM

T1 sequence (P29274 whole entry): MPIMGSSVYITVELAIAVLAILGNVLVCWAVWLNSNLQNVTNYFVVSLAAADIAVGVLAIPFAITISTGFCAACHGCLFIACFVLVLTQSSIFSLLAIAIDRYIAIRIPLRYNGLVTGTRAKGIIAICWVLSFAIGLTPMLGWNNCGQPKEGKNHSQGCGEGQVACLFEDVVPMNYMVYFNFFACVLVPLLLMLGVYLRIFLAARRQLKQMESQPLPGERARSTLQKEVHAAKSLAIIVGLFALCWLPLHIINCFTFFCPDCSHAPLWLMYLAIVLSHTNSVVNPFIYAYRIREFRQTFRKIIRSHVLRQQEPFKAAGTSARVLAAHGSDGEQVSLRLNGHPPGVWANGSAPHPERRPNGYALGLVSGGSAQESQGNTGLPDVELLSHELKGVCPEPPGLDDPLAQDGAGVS

Ki (Adenosine receptor A2a [1]) [µM]	Ki (Adenosine receptor A1) [µM]	inhibition [2] [%]	Ki (Adenosine receptor A3) [µM]	inhibition [3] [%]	inhibition (Adenosine receptor A2a [4]) [%]	inhibition [5] [%]	inhibition (Adenosine receptor A2a [6]) [%]	SMILES
0.75	0.97	4	0.5	–	–	–	–	Cn1cc2c(n1)c(N)nc1c(OCc3ccccc3)cccc12
–	–	5	–	18	26	20	–	Cn1cc2c(n1)c(N)nc1ccccc12
–	0.455	3	–	1	1	–	–	Nc1nc2c(NCc3ccccc3)cccc2c2cn(-c3ccccc3)nc12
–	–	7	–	6	1	6	–	O=c1[nH]c2c(OC(c3ccccc3)c3ccccc3)cccc2c2cn(-c3ccccc3)nc12
–	–	2	–	12	1	2	–	Cn1cc2c(n1)c(=O)[nH]c1ccccc12
–	0.3	2	–	29	35	–	–	Nc1nc2c(Br)cccc2c2cn(-c3ccccc3)nc12
–	–	–	–	–	–	–	43	O=c1[nH]c2ccccc2c2cn(-c3ccccc3)nc12
–	–	5	–	28	11	40	–	Nc1nc2c(OCCc3ccccc3)cccc2c2cn(-c3ccccc3)nc12
–	–	3	0.6	–	1	2	–	Cn1cc2c(n1)c(=O)[nH]c1c(OCc3ccccc3)cccc12
–	0.14	5	–	20	16	–	–	Nc1nc2c(OCc3ccccc3)cccc2c2cn(-c3ccccc3)nc12
–	–	4	–	16	5	1	–	O=c1[nH]c2c(O)cccc2c2cn(-c3ccccc3)nc12
–	–	5	–	18	1	8	–	Nc1cccc2c1[nH]c(=O)c1nn(-c3ccccc3)cc12
–	–	5	–	16	17	8	–	O=c1[nH]c2c(Br)cccc2c2cn(-c3ccccc3)nc12
–	–	2	–	33	1	20	–	O=c1[nH]c2c(OCc3ccccc3)cccc2c2cn(-c3ccccc3)nc12
–	–	5	–	14	1	3	–	O=C(Nc1cccc2c1[nH]c(=O)c1nn(-c3ccccc3)cc12)OCc1ccccc1
–	0.1	4	–	20	19	–	–	Nc1nc2c(O)cccc2c2cn(-c3ccccc3)nc12
